In ChEMBL document CHEMBL1121633, “Neuroleptic 4-aryltetrahydropyrrolo[3,4-b]indoles” (1980) one finds ED50 data, which are given here for 15 compounds.

Experiment [1] has as its system Rattus norvegicus. Briefly: Antipsychotic activity was assessed by ability to antagonize the stereotypy induced in rats by d-amphetamine (5 mg/kg, ip) after 5 h. Format: functional. In short, it runs like this:
(§1)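 Rats were housed singly in covered plastic compartments and briefly acclimated. Groups of five received compound ip at doses spaced 0.5 log unit (e.g., 1, 3.2, 10, 32 mg/kg). d-Amphetamine sulfate 5 mg/kg ip was given 1, 5 or 24 h later. One hour after each challenge, at peak amphetamine effect, each rat's most characteristic behavior was rated on a six-point scale.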

For experiment [2], the system named is Rattus norvegicus. Briefly: Antipsychotic activity was assessed by ability to antagonize the stereotypy induced in rats by d-amphetamine (5 mg/kg, ip) after 1 h. Format: functional. In short, it runs like this: as §1
The test system of experiment [3] is Rattus norvegicus. Briefly: Antipsychotic activity was assessed by ability to antagonize the stereotypy induced in rats by d-amphetamine (5 mg / kg, ip) after 1 h. Format: functional. In short, it runs like this: as §1
For experiment [4], the system named is Rattus norvegicus. Briefly: Antipsychotic activity was assessed by ability to antagonize the stereotypy induced in rats by d-amphetamine (5 mg / kg, ip) after 5 h. Format: functional. In a few lines:
as §1

Experiment [5] concerns Rattus norvegicus. Briefly: Antipsychotic activity was assessed by ability to antagonize the stereotypy induced in rats by d-amphetamine (5 mg/kg, ip) after 24 h. Format: functional. In a few lines: as §1
The test system of experiment [6] is Rattus norvegicus. Briefly: Antipsychotic activity was assessed by ability to antagonize the stereotypy induced in rats by d-amphetamine (5 mg / kg, ip) after 5 h; Range is 10-32. Type of experiment: functional. In short, it runs like this:
as §1

In experiment [7] the test system is Rattus norvegicus. Briefly: Antipsychotic activity was assessed by ability to antagonize the stereotypy induced in rats by d-amphetamine (5 mg / kg, ip) after 1 h; Range is 3.2-5.6. Format: functional. In a few lines:
as §1

Experiment [8] deals with Rattus norvegicus. Briefly: Antipsychotic activity was assessed by ability to antagonize the stereotypy induced in rats by d-amphetamine (5 mg/kg, ip) after 1 h; Range is 10-32. Format: functional. In short, it runs like this:
as §1

The subject of experiment [9] is Rattus norvegicus. Briefly: Antipsychotic activity was assessed by ability to antagonize the stereotypy induced in rats by d-amphetamine (5 mg / kg, ip) after 1 h; Range is 0.1-0.32. Type of experiment: functional. In a few lines: as §1
Experiment [10] has as its system Rattus norvegicus. Briefly: Antipsychotic activity was assessed by ability to antagonize the stereotypy induced in rats by d-amphetamine (5 mg / kg, ip) after 24 h; Range is 1.0-3.2. Format: functional. In short, it runs like this: as §1
The test system of experiment [11] is Rattus norvegicus. Briefly: Antipsychotic activity was assessed by ability to antagonize the stereotypy induced in rats by d-amphetamine (5 mg / kg, ip) after 5 h; Range is 0.1-0.32. Type of experiment: functional. In short, it runs like this:
as §1

Experiment [12] concerns Rattus norvegicus. Briefly: Antipsychotic activity was assessed by ability to antagonize the stereotypy induced in rats by d-amphetamine (5 mg / kg, ip) after 1 h; Range is 1.0-3.2. Type of experiment: functional. In a few lines: as §1
The subject of experiment [13] is Rattus norvegicus. Briefly: Antipsychotic activity was assessed by ability to antagonize the stereotypy induced in rats by d-amphetamine (5 mg / kg, ip) after 24 h; Range is 3.2-10. Type of experiment: functional. In a few lines: as §1
The subject of experiment [14] is Rattus norvegicus. Briefly: Antipsychotic activity was assessed by ability to antagonize the stereotypy induced in rats by d-amphetamine (5 mg / kg, ip) after 5 h; Range is 1.0-3.2. Format: functional. In short, it runs like this: as §1
Experiment [15] has as its system Rattus norvegicus. Briefly: Antipsychotic activity was assessed by ability to antagonize the stereotypy induced in rats by d-amphetamine (5 mg/kg, ip) after 1 h; Range is 3.2-10. Format: functional. In a few lines: as §1
Experiment [16] deals with Rattus norvegicus. Briefly: Antipsychotic activity was assessed by ability to antagonize the stereotypy induced in rats by d-amphetamine (5 mg/kg, ip) after 5 h; Range is 3.2-10. Type of experiment: functional. In a few lines:
as §1

Experiment [17] deals with Rattus norvegicus. Briefly: Antipsychotic activity was assessed by ability to antagonize the stereotypy induced in rats by d-amphetamine (5 mg / kg, ip) after 1 h; Range is 3.2-10.
For experiment [18], the system named is Rattus norvegicus. Briefly: Antipsychotic activity was assessed by ability to antagonize the stereotypy induced in rats by d-amphetamine (5 mg / kg, ip) after 24 h. Format: functional. In a few lines: as §1

The structures appear in SMILES notation. Bounds are passed on as bounds.

A word on the ED50: it is the midpoint of the dose-response relation. Take `CCOC(=O)N1Cc2c(n(-c3ccc(F)cc3)c3ccc(F)cc23)C1`: the ED50 with Rattus norvegicus [1] and in the experiment on Rattus norvegicus [2] was > 32 mg/kg in each case.

In the case of `Cl.O=C(CCCN1Cc2c(n(-c3ccc(F)cc3)c3ccc(F)cc23)C1)c1ccccc1`, the ED50 with Rattus norvegicus [3] and in the experiment on Rattus norvegicus [4] was > 32 mg/kg throughout.

Take `Cl.Fc1ccc(-n2c3c(c4cc(F)ccc42)CNC3)cc1`: the ED50 with Rattus norvegicus [5] was 32 mg/kg; in the experiment with Rattus norvegicus [1] it was > 32 mg/kg; in the experiment with Rattus norvegicus [2], > 32 mg/kg.

`Cl.OC(CCCCN1Cc2c(n(-c3ccc(F)cc3)c3ccc(F)cc23)C1)c1ccc(F)cc1` (stereo unspecified): the ED50 in the experiment with Rattus norvegicus [3] is > 32 mg/kg; in the experiment with Rattus norvegicus [6], 10 mg/kg.

Regarding `CN1Cc2c(n(-c3ccc(F)cc3)c3ccc(F)cc23)C1.Cl`, the ED50 was > 10 mg/kg in the experiment on Rattus norvegicus [4] and 3.2 mg/kg with Rattus norvegicus [7].

For the compound `Cl.OC(CCCN1Cc2c(n(-c3ccc(F)cc3)c3ccc(F)cc23)C1)c1ccccc1` (stereo unspecified), the ED50 was > 32 mg/kg with Rattus norvegicus [5], > 10 mg/kg with Rattus norvegicus [1] and 10 mg/kg in the experiment with Rattus norvegicus [8].

In the case of `Cl.Fc1ccc(-n2c3c(c4cc(F)ccc42)CN(CCc2ccccc2)C3)cc1`, the ED50 in the experiment on Rattus norvegicus [3] and in the experiment with Rattus norvegicus [4] was > 32 mg/kg each time.

Regarding `Cl.O=C(CCCCN1Cc2c(n(-c3ccc(F)cc3)c3ccc(F)cc23)C1)c1ccc(F)cc1`, the median effective dose (ED50) in the experiment with Rattus norvegicus [3] was 32 mg/kg; in the experiment on Rattus norvegicus [4], > 32 mg/kg.

As to `Cl.OC(CCCN1CCc2c(c3cc(F)ccc3n2-c2ccc(F)cc2)C1)c1ccc(F)cc1` (stereo unspecified), the values for the ED50 in the experiment with Rattus norvegicus [9], with Rattus norvegicus [10] and in the experiment with Rattus norvegicus [11] were 0.1 mg/kg, 1 mg/kg and 0.1 mg/kg, respectively.

For `CCOC(=O)N1Cc2[nH]c3ccc(F)cc3c2C1.Cl`, the ED50 in the experiment on Rattus norvegicus [3] and with Rattus norvegicus [4] was > 32 mg/kg in each case.

With `CCCN1Cc2c(n(-c3ccc(F)cc3)c3ccc(F)cc23)C1.I`, the ED50 with Rattus norvegicus [3] and in the experiment on Rattus norvegicus [4] was > 32 mg/kg in each case.

Regarding `Cl.OC(CCCN1Cc2c(n(-c3ccc(F)cc3)c3ccc(F)cc23)C1)c1ccc(F)cc1` (stereo unspecified), the ED50 amounted to 1 mg/kg in the experiment with Rattus norvegicus [12], 3.2 mg/kg in the experiment on Rattus norvegicus [13] and 1 mg/kg in the experiment with Rattus norvegicus [14].

As to `Cl.Fc1ccc(-n2c3c(c4cc(F)ccc42)CN(Cc2ccccc2)C3)cc1`, the ED50 in the experiment on Rattus norvegicus [3] and in the experiment with Rattus norvegicus [4] was > 32 mg/kg throughout.

With `Cl.O=C(CCCN1Cc2c(n(-c3ccc(F)cc3)c3ccc(F)cc23)C1)c1ccc(F)cc1`, the 50% effective dose (ED50) is > 10 mg/kg in the experiment with Rattus norvegicus [5], 3.2 mg/kg with Rattus norvegicus [15] and 3.2 mg/kg with Rattus norvegicus [16].

For the compound `CN(C)CCCN1c2ccccc2Sc2ccc(Cl)cc21` [CHLORPROMAZINE], the ED50 with Rattus norvegicus [4] came to 17.8 mg/kg; with Rattus norvegicus [17] it was 3.2 mg/kg; with Rattus norvegicus [18], 56 mg/kg.
